From ChEMBL document CHEMBL4014336 (J Med Chem, 2017)
In brackets after ≈: the same amount, converted by molar mass.

Assays:
Cynomolgus monkey [1] = test: In vivo inhibition of 11beta-HSD1 in non-fasting diet-induced obese cynomolgus monkey assessed as decrease in corticosterone excursion in plasma pretreated via oral gavage for 30 mins followed by DHC administration measured up to 60 mins by enzyme immunosorbent assay; assay type: functional; conditions: Macaca fascicularis
In short: (§1)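 Cynomolgus monkeys given test compound at a predetermined time before the experiment, chosen from its pharmacokinetics. Substrate DHC (rodent substrate, used in place of cortisone) given afterwards. Blood sampled at various times. Design otherwise similar to the mouse DHC challenge.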

Plasma [2] = test: Fraction unbound in cynomolgus monkey plasma at 1 mg/kg after 24 hrs; assay type: ADME, organism-based, Macaca fascicularis; conditions: in vivo
[3] = Apparent elimination half life in dog at 1 mg/kg, iv; assay type: ADME, organism-based, Canis lupus familiaris; conditions: in vivo, read-out: betat1/2(app) (converted)
in vivo [4] = conditions: mouse, adipose tissue / plasma, iv, 5 mg/kg
[5] = Permeability from basolateral to apical side in human Caco2 cells; assay type: ADME, cell-based; conditions: Caco-2, read-out: permeability
Mus musculus = test: In vivo inhibition of 11beta-HSD1 in po dosed non-fasting diet-induced obese mouse assessed as plasma concentration required to show decrease in corticosterone excursion pretreated for 60 mins followed by DHC administration measured up to 120 mins by enzyme immunosorbent assay; assay type: functional, organism-based
In short: (§2)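 Nonfasting diet-induced obese male mice, groups of n = 6 matched for body weight. Tail bleed at −60 min, then oral dosing with vehicle (0.5% Methocel, 0.1% Tween 80 in water) or drug. DHC 10 mg/kg given orally 60 min later. Bleeds at 30, 60 and 120 min after DHC. Plasma corticosterone measured by enzyme immunosorbent assay. Drug levels measured in terminal bleed samples.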

[6] = Metabolic stability in cynomolgus monkey liver microsomes assessed as UGT-mediated glucuronidation of compound by measuring half life in presence of UDPGA; assay type: ADME, Macaca fascicularis
In short: (§3)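 Liver microsomal glucuronidation incubations in the presence of UDPGA; parent half-life determined.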

Cynomolgus monkey [7] = test: In vivo inhibition of 11beta-HSD1 in non-fasting diet-induced obese cynomolgus monkey assessed as plasma concentration required to show decrease in corticosterone excursion pretreated via oral gavage for 30 mins followed by DHC administration measured up to 60 mins by enzyme immunosorbent assay; assay type: functional, organism-based; conditions: Macaca fascicularis; in short: as §1
Cytochrome P450 2B6 = Cytochrome P450 2B6 (Homo sapiens, UniProt P20813); test: Inhibition of CYP2B6 (unknown origin); assay type: ADME
Cytochrome P450 2B6, sequence (P20813 whole entry): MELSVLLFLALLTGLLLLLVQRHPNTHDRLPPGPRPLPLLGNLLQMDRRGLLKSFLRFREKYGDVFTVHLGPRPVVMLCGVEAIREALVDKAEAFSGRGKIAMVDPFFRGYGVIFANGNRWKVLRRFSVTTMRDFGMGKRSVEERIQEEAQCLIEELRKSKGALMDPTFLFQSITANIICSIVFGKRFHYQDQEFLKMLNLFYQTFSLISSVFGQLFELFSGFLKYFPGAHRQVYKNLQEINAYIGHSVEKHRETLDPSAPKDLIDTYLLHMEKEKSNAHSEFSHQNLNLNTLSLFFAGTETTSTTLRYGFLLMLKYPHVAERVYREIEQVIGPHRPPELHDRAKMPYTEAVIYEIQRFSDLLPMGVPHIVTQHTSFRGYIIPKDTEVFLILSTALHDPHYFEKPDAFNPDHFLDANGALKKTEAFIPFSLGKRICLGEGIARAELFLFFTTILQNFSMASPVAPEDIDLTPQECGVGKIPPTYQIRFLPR

Cytochrome P450 2A6 = Cytochrome P450 2A6 (Homo sapiens, UniProt P11509); test: Inhibition of CYP2A6 (unknown origin); assay type: ADME
Cytochrome P450 2A6, sequence (P11509 whole entry): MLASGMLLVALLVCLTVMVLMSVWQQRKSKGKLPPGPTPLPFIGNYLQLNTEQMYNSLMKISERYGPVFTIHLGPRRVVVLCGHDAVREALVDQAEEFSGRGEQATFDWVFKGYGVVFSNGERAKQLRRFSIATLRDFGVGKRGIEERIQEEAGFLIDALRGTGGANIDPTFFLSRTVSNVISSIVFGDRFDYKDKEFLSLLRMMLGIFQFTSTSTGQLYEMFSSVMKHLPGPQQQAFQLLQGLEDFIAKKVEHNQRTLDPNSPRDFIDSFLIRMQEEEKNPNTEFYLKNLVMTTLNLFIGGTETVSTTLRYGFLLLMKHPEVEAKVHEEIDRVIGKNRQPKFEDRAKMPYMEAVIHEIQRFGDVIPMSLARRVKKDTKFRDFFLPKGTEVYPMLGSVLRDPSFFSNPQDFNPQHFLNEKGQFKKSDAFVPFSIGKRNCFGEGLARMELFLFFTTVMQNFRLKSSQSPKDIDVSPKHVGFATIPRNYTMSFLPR

Rattus norvegicus [8] = test: Volume of distribution at steady state in rat at […], iv; assay type: ADME, organism-based; conditions: in vivo
[9] = Volume of distribution at steady state in mouse at 5 mg/kg, iv; assay type: ADME, organism-based; conditions: in vivo, read-out: Vdss
[10] = AUC (0 to 24 hrs) in mouse at 5 mg/kg, iv; assay type: ADME, organism-based; set-up: time < 24 hr, dose 5 mg/kg, route intravenous; conditions: in vivo
Liver [11] = test: Metabolic stability in rat liver microsomes assessed as parent compound remaining after 10 mins; assay type: ADME, microsome; conditions: microsomes, 10 min
In short: (§4)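 Parent compound remaining after a 10 min incubation with human, mouse or rat liver microsomes.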

[12] = target: 11-beta-hydroxysteroid dehydrogenase type 2 (Rattus norvegicus, UniProt P50233); test: Inhibition of rat 11beta-HSD2
11-beta-hydroxysteroid dehydrogenase type 2 (Rattus norvegicus, UniProt P50233), sequence (P50233 whole entry): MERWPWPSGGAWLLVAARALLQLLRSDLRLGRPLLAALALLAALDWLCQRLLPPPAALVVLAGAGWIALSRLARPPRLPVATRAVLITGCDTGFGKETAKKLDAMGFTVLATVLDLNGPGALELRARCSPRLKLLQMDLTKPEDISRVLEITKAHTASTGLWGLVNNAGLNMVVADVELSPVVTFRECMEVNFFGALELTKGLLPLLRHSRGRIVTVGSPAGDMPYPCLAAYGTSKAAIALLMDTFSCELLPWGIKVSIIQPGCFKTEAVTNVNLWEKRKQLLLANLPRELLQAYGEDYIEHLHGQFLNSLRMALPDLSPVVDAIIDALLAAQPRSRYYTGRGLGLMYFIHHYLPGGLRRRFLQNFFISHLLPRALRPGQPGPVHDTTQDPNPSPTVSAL

[13] = Volume of distribution at steady state in dog at 1 mg/kg, iv; assay type: ADME, organism-based, Canis lupus familiaris; conditions: in vivo, read-out: Vdss
Rattus norvegicus [14] = test: MRT in rat at […], iv; assay type: ADME, organism-based; conditions: in vivo
[15] = Aqueous solubility of the compound in pH 6.5 solution; assay type: physicochemical; conditions: pH 6.5, pH 6.5
In short: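 Aqueous solubility measured at pH 6.5.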

[16] = Oral bioavailability in dog at 2 mg/kg; assay type: ADME, organism-based, Canis lupus familiaris; conditions: in vivo
[17] = Tmax in non-fasting diet-induced obese cynomolgus monkey administered via oral gavage; assay type: ADME, Macaca fascicularis; conditions: in vivo
in vivo [18] = conditions: mouse, brain / plasma, iv, 5 mg/kg
[19] = Inhibition of cynomolgus monkey 11beta-HSD2; set-up: species or system Macaca fascicularis
Cytochrome P450 2C9 = Cytochrome P450 2C9 (Homo sapiens, UniProt P11712); test: Inhibition of CYP2C9 (unknown origin); assay type: ADME
Cytochrome P450 2C9, sequence (P11712 whole entry): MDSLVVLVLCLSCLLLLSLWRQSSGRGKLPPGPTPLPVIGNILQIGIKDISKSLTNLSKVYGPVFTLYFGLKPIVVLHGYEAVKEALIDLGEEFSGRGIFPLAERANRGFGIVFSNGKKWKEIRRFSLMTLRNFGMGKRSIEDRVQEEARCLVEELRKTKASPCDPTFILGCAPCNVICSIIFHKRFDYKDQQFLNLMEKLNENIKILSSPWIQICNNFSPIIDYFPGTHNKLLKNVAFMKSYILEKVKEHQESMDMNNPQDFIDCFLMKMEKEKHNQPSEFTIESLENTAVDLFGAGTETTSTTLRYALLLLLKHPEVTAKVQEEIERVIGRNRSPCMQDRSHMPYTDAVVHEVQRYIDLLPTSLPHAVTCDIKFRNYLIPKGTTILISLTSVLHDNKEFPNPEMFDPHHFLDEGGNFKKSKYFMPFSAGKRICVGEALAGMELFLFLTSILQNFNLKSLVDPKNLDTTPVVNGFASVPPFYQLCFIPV

[20] = Protein binding in human plasma; assay type: ADME, cell-free; conditions: read-out: PPB (converted)
[21] = target: 11-beta-hydroxysteroid dehydrogenase type 2 (Homo sapiens, UniProt P80365); test: Inhibition of human 11beta-HSD2 up to 30 uM
11-beta-hydroxysteroid dehydrogenase type 2 (Homo sapiens, UniProt P80365), sequence (P80365 whole entry): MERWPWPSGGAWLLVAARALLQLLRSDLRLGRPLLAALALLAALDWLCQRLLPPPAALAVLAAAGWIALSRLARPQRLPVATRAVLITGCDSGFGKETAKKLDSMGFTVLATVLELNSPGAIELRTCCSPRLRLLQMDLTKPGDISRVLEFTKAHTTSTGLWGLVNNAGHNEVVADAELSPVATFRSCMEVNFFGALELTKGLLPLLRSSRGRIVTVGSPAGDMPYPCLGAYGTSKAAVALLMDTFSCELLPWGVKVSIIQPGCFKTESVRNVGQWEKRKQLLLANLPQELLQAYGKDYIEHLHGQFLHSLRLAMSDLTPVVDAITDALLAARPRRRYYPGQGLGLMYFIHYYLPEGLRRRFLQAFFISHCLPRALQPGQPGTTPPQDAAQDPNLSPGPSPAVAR
In short: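 Human 11β-HSD2 counter-screen in vitro; compound tested up to 30 μM.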

Rattus norvegicus [22] = test: Toxicity in rat assessed as plasma volume expansion at 300 mg/kg for 2 weeks; assay type: organism-based; conditions: in vivo, 336 h
In short: (§5)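 Exploratory rat toxicology study lasting 2 weeks, with 300 mg/kg as the highest dose given. The study assessed hypokalemia, plasma volume expansion, hypertension and renal toxicity.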

[23] = AUC (0 to 24 hrs) in rat at […], iv; assay type: ADME, organism-based; set-up: time < 24 hr, dose 7.7 mg/kg, route intravenous; conditions: in vivo
[24] = Metabolic stability in mouse liver microsomes assessed as UGT-mediated glucuronidation of compound by measuring half life in presence of UDPGA; assay type: ADME; in short: as §3
[25] = AUC (0 to 24 hrs) in dog at 1 mg/kg, iv; assay type: ADME, organism-based, Canis lupus familiaris; set-up: time < 24 hr, dose 1 mg/kg, route intravenous; conditions: in vivo
[26] = Metabolic stability in dog liver microsomes assessed as UGT-mediated glucuronidation of compound by measuring half life in presence of UDPGA; assay type: ADME, Canis lupus familiaris; in short: as §3
[27] = target: 11-beta-hydroxysteroid dehydrogenase 1 (Mus musculus, UniProt P50172); test: Inhibition of 11beta-HSD1 in mouse 3T3L1 cells; assay type: cell-based
11-beta-hydroxysteroid dehydrogenase 1, sequence (P50172 whole entry): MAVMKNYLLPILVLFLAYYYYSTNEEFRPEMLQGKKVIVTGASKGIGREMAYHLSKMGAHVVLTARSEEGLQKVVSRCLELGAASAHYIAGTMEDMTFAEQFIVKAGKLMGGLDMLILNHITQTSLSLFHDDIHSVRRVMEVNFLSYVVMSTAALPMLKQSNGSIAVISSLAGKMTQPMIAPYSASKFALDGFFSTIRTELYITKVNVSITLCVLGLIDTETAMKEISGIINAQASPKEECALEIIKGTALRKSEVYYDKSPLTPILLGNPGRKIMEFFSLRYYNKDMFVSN
In short: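 Mouse adipocyte-like 3T3-L1 cell line, not genetically manipulated, so that inhibition acts on the cells' native mouse 11β-HSD1 activity.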

in vivo [28] = conditions: mouse, liver / plasma, iv, 5 mg/kg
Cynomolgus monkey [29] = test: Toxicity in cynomolgus monkey assessed as HPA axis activation by measuring DHEAS level at 1 to 10 mg/kg for 7 days; assay type: organism-based, Macaca fascicularis; conditions: in vivo, 168 h
[30] = Oral bioavailability in mouse at 10 mg/kg; assay type: ADME, organism-based; conditions: in vivo
[31] = Volume of distribution at steady state in cynomolgus monkey at 1 mg/kg, iv; assay type: ADME, organism-based, Macaca fascicularis; conditions: in vivo, read-out: Vdss
Plasma [32] = test: Drug metabolism in rat plasma assessed as ketone A formation at […], iv; assay type: ADME, organism-based; conditions: in vivo
[33] = Permeability from apical to basolateral side in human Caco2 cells; assay type: ADME, cell-based; conditions: Caco-2, read-out: permeability
[34] = Protein binding in rat plasma; assay type: ADME, cell-free; conditions: read-out: PPB (converted)
[35] = AUC (0 to 24 hrs) in cynomolgus monkey at 1 mg/kg, iv; assay type: ADME, organism-based, Macaca fascicularis; set-up: dose 1 mg/kg, time < 24 hr, route intravenous; conditions: in vivo
Plasma [36] = test: Drug uptake in po dosed non-fasting diet-induced obese mouse plasma after 3 hrs; assay type: ADME, organism-based; conditions: in vivo; in short: as §2
Rattus norvegicus [37] = test: Apparent elimination half life in rat at […], iv; assay type: ADME, organism-based; conditions: in vivo
Cytochrome P450 2C19 = Cytochrome P450 2C19 (Homo sapiens, UniProt P33261); test: Inhibition of CYP2C19 (unknown origin); assay type: ADME
Cytochrome P450 2C19, sequence (P33261 whole entry): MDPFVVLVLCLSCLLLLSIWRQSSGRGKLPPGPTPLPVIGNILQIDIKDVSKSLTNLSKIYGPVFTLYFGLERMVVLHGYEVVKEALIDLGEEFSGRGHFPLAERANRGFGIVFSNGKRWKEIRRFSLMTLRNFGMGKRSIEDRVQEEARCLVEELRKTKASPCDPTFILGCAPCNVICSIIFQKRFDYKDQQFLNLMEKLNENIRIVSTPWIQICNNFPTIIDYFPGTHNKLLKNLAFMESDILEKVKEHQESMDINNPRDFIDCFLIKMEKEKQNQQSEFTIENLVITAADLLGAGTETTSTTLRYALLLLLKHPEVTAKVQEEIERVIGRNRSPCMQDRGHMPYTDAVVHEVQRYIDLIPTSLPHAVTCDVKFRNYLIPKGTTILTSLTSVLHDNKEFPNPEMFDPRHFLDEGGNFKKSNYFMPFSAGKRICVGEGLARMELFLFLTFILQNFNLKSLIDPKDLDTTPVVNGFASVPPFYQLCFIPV

Cytochrome P450 2E1 = Cytochrome P450 2E1 (Homo sapiens, UniProt P05181); test: Inhibition of CYP2E1 (unknown origin); assay type: ADME
Cytochrome P450 2E1, sequence (P05181 whole entry): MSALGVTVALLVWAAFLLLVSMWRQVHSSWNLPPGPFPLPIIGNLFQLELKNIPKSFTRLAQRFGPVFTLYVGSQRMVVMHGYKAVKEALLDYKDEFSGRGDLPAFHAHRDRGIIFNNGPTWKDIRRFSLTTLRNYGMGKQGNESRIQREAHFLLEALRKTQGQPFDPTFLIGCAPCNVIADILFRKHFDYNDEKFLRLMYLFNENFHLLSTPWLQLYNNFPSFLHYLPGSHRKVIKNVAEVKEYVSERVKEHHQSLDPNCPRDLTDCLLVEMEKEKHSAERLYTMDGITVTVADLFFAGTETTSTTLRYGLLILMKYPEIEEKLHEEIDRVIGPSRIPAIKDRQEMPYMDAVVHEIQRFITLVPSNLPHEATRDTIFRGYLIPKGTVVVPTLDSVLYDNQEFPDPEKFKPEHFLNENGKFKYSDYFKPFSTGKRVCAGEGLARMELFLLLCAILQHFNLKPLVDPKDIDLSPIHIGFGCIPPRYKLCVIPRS

Rattus norvegicus [38] = test: Renal toxicity in rat at 300 mg/kg for 2 weeks; assay type: organism-based; conditions: in vivo, 336 h; in short: as §5
[39] = target: 11-beta-hydroxysteroid dehydrogenase type 2 (Mus musculus, UniProt P51661); test: Inhibition of mouse 11beta-HSD2
11-beta-hydroxysteroid dehydrogenase type 2 (Mus musculus, UniProt P51661), sequence (P51661 whole entry): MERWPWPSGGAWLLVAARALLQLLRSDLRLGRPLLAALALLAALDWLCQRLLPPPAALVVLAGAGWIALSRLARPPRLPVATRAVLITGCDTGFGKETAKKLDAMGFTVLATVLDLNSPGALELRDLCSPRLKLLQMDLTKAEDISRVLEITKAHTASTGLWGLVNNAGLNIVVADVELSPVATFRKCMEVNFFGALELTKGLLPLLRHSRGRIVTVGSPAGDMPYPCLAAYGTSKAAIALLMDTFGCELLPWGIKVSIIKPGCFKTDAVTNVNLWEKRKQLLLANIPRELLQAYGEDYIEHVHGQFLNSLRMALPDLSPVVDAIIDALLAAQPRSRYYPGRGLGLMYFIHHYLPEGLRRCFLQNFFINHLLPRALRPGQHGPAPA

Liver [40] = test: Metabolic stability in human liver microsomes assessed as parent compound remaining after 10 mins; assay type: ADME, microsome; conditions: microsomes, 10 min; in short: as §4

O=C(CC1(c2ccccc2)C2CC3CC1CC(C2)C3O)N1CC(O)C1 (stereo in doubt; form 2)
ED50 (Cynomolgus monkey [1]): 0.12 mg/kg | Cp(f) (Plasma [2]): 2 nM | half-life [3]: 7.4 h | Kp (in vivo [4]): 0.15 | Papp B→A [5]: 28.5 ×10⁻⁶ cm/s | EC50 (Mus musculus): 0.85 µM | half-life [6]: > 3.33 h | EC50 (Cynomolgus monkey [7]): 0.075 µM | IC50 (Cytochrome P450 2B6): > 40 µM | IC50 (Cytochrome P450 2A6): > 40 µM | Vdss (Rattus norvegicus [8]): 0.5 L/kg | Vd [9]: 2 L/kg | AUC(0-t) at 24 h [10]: 5 µM·h | Stability (Liver [11]): 67% | IC50 [12]: 3.5 µM | Vd [13]: 3 L/kg | MRT (Rattus norvegicus [14]): 1.3 h | solubility [15]: 1800 µg/mL (≈ 5.27 mM) | bioavailability [16]: 72% | Tmax [17]: 0.5 h | Kp (in vivo [18]): < 0.1 | IC50 [19]: 48 µM | IC50 (Cytochrome P450 2C9): > 40 µM | fraction unbound [20]: 0.46 | inhibition (INH) [21]: Not Active | Activity (Rattus norvegicus [22]): Non-Toxic | AUC(0-t) at 24 h [23]: 6 µM·h | half-life [24]: > 3.33 h | AUC(0-t) at 24 h [25]: 4.6 µM·h | half-life [26]: > 3.33 h | IC50 [27]: 0.0286 µM | Kp (in vivo [28]): 1 to 56 | Activity (Cynomolgus monkey [29]): Non-Toxic | bioavailability [30]: 56% | Vd [31]: 4.2 L/kg | Drug metabolism (Plasma [32]): Metabolite_Detected | Papp A→B [33]: 10.5 ×10⁻⁶ cm/s | fraction unbound [34]: 0.35 | AUC(0-t) at 24 h [35]: 2.3 µM·h | Drug uptake (Plasma [36]): Dose-dependent effect | betat1/2(app) (Rattus norvegicus [37]): 3 h | IC50 (Cytochrome P450 2C19): > 40 µM | IC50 (Cytochrome P450 2E1): > 40 µM | Activity (Rattus norvegicus [38]): Non-Toxic | IC50 [39]: 7.9 µM | Stability (Liver [40]): 91%
